Source: PubChem
TDP2 inh: TDP2 (human) inhibition, absorbance primary screen; inhibition, % at 12.8 µM; 370,000 tested, 0.34% active; AID 720702; O95551; recombinant TDP2, T5PNP hydrolysis, p-nitrophenol absorbance 415 nm;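 active = inhibition above the mean of all tested compounds plus 3 SD, set per campaign, cut at about 25% in these data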;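 note: 0% = DMSO with enzyme and 100% = buffer with substrate but no TDP2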
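test system = human TDP2 enzyme | input = TDP2 enzyme at 120 nM final | medium = 50 mM Tris-HCl pH 7.5 with Mg2+, KCl, DTT, BSA | also added = T5PNP substrate, 5 mM | times = 2 h at 37 °C | technique = epi absorbance | benchmarks = high control without enzyme, low control DMSO plus TDP2 | replication = each compound tested once, singlicate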
Rin1-Abl PPI inh: inhibitors of human Rin1-Abl protein interaction; 360,000 tested, 0.4% active; TR-FRET Rin1/Abl binding, biochemical; inhibition, % at 7.35 µM; in the data active = inhibition above about 5%, passing the limit was not always enough
UHRF1 binding: UHRF1 methyl-DNA binding inhibition. 370,000 tested, 0.75% active. Q96T88. inhibition, % at 4.4 µM. AID 687016. UHRF1 binding to methylated oligo, TR-FRET; in the data active = inhibition above about 21%;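 note: UHRF1 SRA domain binding a hemimethylated CpG hairpin DNA probe; 0% = median of test compound wells and 100% = reference inhibitor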
Target sequence (Q96T88 whole entry, looked up, the tested form may be a part): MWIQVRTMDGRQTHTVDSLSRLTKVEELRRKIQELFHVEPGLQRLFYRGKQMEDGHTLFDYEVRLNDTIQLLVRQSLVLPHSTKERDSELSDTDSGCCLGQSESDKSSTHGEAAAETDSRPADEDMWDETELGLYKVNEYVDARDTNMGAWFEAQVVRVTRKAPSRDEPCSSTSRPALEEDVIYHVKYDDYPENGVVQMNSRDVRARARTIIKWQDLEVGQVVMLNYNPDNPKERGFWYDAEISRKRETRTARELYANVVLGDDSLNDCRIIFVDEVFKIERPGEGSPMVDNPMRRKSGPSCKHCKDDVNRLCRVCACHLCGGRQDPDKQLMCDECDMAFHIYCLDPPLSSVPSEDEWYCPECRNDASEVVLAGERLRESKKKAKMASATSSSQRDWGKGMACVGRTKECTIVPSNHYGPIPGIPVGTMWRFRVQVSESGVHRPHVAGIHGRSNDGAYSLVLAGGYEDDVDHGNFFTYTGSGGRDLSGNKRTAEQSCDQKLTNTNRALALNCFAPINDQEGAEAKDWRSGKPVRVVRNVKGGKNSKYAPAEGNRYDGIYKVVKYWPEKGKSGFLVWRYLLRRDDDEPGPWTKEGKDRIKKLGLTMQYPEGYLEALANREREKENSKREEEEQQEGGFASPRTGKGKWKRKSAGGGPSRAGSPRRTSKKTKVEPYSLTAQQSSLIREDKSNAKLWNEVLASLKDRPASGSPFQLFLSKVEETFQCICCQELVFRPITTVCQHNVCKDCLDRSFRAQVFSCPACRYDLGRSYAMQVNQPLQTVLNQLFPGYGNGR
LEDGF integ inh: blocks HIV-1 LEDGF/p75-dependent DNA integration | TR-FRET IN-LEDGF/p75 DNA integration, Eu/Cy5 | inhibition, % at 3.7 µM | 370,000 tested, 0.64% active;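 active = inhibition above the screen-wide mean plus 3 SD, cut at about 13% in these data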;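 note: signal is the Cy5 over europium emission ratio at 671 and 618 nm; 0% = plate median of compound wells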
MBD2 DNA inh: MBD2-methylated oligo binding inhibition | Q9UBB5 | TR-FRET, MBD2 binding to methylated oligonucleotide | inhibition, % at 4.4 µM | 370,000 tested, 0.31% active; in the data active = inhibition above about 13%
IN multimer act: counter-screen for LEDGF/p75 integration inhibitors: HIV-1 integrase multimerization activators; shares compounds with LEDGF integ inh; TR-FRET HIV-1 integrase multimerization, biochemical; activation, % at 7.7 µM; 2,000 tested, 17% active; in the data active = activation above about 8.9%
TR-FRET interf: optically interferes with TR-FRET readout in LEDGF counter-screen; shares compounds with LEDGF integ inh; 2,000 tested, under 10 active; TR-FRET optical interference counterscreen, HIV-1 IN multimerization; inhibition, % at 7.7 µM;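 active = inhibition above the mean over all tested compounds plus 3 SD, which no compound reached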;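 note: 0% = integrase with antibodies and DMSO and 100% = antibodies without integrase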
LEDGF integ conf: LEDGF/p75-dependent HIV-1 integration inhibition, confirmation; shares compounds with LEDGF integ inh; TR-FRET LEDGF/p75-dependent HIV-1 integration, biochemical; inhibition, % at 3.7 µM; 2,000 tested, 36% active; AID 1053136; in the data active = inhibition above about 14%
* = called active by the depositor. Most compounds without a hit are left out; they make up all but 1.9% or so of the library.

How did COc1cc(C(C)=O)ccc1OC(=O)N(C)c1ccccc1 do in these assays?
TDP2 inh: 7; Rin1-Abl PPI inh: 2; UHRF1 binding: -2; LEDGF integ inh: -5; MBD2 DNA inh: 1

What do the screens show for `Cc1ccc2c(c1Cl)NC(C(=O)O)C1CC(Sc3ccccc3[N+](=O)[O-])C(Cl)C21` (stereo not given)?
Rin1-Abl PPI inh: 1

Results for COC(=O)[C@H]1C[C@@]2(C)c3ccccc3N[C@H]2N1 ?
TDP2 inh: -11; UHRF1 binding: 9; LEDGF integ inh: 5; MBD2 DNA inh: 6

What do the screens show for `CCOC(=O)c1c(N)n(CCN2CCCCC2)c2nc3ccccc3nc12`?
TDP2 inh: 5; Rin1-Abl PPI inh: -5; UHRF1 binding: -5; LEDGF integ inh: -2; MBD2 DNA inh: -3

What do the screens show for `CCCCC(=O)N/N=C/c1c(O)n(Cc2ccco2)c(=O)[nH]c1=O`?
TDP2 inh: 10; Rin1-Abl PPI inh: -2; UHRF1 binding: 17; LEDGF integ inh: 27*; MBD2 DNA inh: -2; IN multimer act: 0; TR-FRET interf: -2; LEDGF integ conf: 2

How did O=c1[nH]c(=O)n(Cc2ccco2)c(O)c1C=NCc1ccco1 do in these assays?
TDP2 inh: 23; Rin1-Abl PPI inh: -1; UHRF1 binding: 6; LEDGF integ inh: 15*; MBD2 DNA inh: 2; IN multimer act: -2; TR-FRET interf: 9; LEDGF integ conf: 12

What do the screens show for `COc1ccccc1CN1CCN(C(=O)COc2cccc(C)c2)CC1`?
TDP2 inh: -9; Rin1-Abl PPI inh: 5; UHRF1 binding: 1; LEDGF integ inh: 4; MBD2 DNA inh: -2

Results for Cc1ccccc1-n1c(O)c(C=Nc2ccc(N(C)C)cc2)c(=O)[nH]c1=O ?
TDP2 inh: 8; Rin1-Abl PPI inh: 1; UHRF1 binding: 2; LEDGF integ inh: 19*; MBD2 DNA inh: -4; IN multimer act: 5; TR-FRET interf: -26; LEDGF integ conf: -12

Results for CN(C)C1C(=O)C(C(N)=O)=C(O)C2(O)C(=O)C3=C(O)c4c(O)cccc4C(C)(O)C3CC12 (stereo not given) ?
Rin1-Abl PPI inh: 2

Results for C=CCn1c(O)c(C=Nc2ccc(N(CC)CC)cc2)c(=O)[nH]c1=O ?
TDP2 inh: 15; Rin1-Abl PPI inh: 3; UHRF1 binding: 1; LEDGF integ inh: 30*; MBD2 DNA inh: -2; IN multimer act: 2; TR-FRET interf: -9; LEDGF integ conf: -1

How did Cc1cc(/C=C2/C(=O)NC(=O)N(Cc3ccco3)C2=O)c(C)n1-c1ccccc1O do in these assays?
TDP2 inh: -11; Rin1-Abl PPI inh: -4; UHRF1 binding: 9; LEDGF integ inh: 26*; MBD2 DNA inh: -6; IN multimer act: 1; TR-FRET interf: -3; LEDGF integ conf: -3

What do the screens show for `N#CCC[C@@H]1CC[C@]2(CCCN(Cc3ccncc3)C2)O1`?
TDP2 inh: 8; UHRF1 binding: 1; LEDGF integ inh: 0; MBD2 DNA inh: 3

How did O=[N+]([O-])c1ccc(N2CCOCC2)c2c1no[n+]2[O-] do in these assays?
TDP2 inh: 11; Rin1-Abl PPI inh: -21; UHRF1 binding: -17; LEDGF integ inh: 14*; MBD2 DNA inh: -17; IN multimer act: 2; TR-FRET interf: -6; LEDGF integ conf: 12

How did O=C(NCCN1CCC2(CC1)C(=O)NCN2c1ccccc1)c1cccnc1Cl do in these assays?
TDP2 inh: -1; UHRF1 binding: -1; LEDGF integ inh: -2; MBD2 DNA inh: -1

How did CCC(C)OC(=O)c1c(N)n(Cc2cccs2)c2nc3ccccc3nc12 (stereo not given) do in these assays?
TDP2 inh: -5; Rin1-Abl PPI inh: -3; UHRF1 binding: -3; LEDGF integ inh: 2; MBD2 DNA inh: 3

Results for O=C(O)c1cc(S(=O)(=O)N2CC3CC(C2)c2cccc(=O)n2C3)ccc1F (stereo not given) ?
TDP2 inh: 1; UHRF1 binding: 5; LEDGF integ inh: 1; MBD2 DNA inh: -1
